High-throughput results: PubChem, Sanford-Burnham Center for Chemical Genomics
SENP7 block – SENP7 protease inhibition. Q9BQF6. recombinant SENP7, Z-RLRGG-aminoluciferin luminescence, 40 min. inhibition, % at 5 µM. actives 1.5% (n = 330,000). AID 434973;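 active = inhibition above about 50% at the single test dose, limit read from the data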;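 note: plate controls were DMSO with enzyme for no effect and no enzyme buffer wells for full effect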
SENP8 block-1 – SENP8 protease inhibition | Q96LD8 | purified SENP8, Z-RLRGG-aminoluciferin cleavage, luminescence | inhibition, % at 10 µM | actives 1.2% (n = 330,000) | AID 2540; in the data active = inhibition above about 50%
Target sequence (Q96LD8 whole entry, looked up): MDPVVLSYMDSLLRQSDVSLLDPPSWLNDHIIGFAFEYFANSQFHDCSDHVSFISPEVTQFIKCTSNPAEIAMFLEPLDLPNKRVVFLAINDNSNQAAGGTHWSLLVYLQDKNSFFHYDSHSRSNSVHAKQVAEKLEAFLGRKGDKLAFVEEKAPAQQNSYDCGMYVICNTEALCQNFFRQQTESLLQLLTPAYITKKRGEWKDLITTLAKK
UBC13 inh – blocks human UBC13 polyubiquitin chain formation | TR-FRET | P61088 | inhibition, % at 20 µM | actives 0.47% (n = 330,000); in the data active = inhibition above about 45%, passing the limit was not always enough
Target sequence (P61088 whole entry, looked up): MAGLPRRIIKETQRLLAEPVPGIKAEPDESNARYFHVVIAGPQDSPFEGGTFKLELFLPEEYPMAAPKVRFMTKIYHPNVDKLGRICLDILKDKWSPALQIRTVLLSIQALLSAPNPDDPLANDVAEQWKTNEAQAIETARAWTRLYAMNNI
Apaf-1 inh – inhibitors of human Apaf-1 apoptosome; O14727; inhibition, % at 20 µM; actives 0.71% (n = 330,000); AID 489030; reconstituted apoptosome caspase-3 activity, DEVD-Rh110 fluorescence; active = inhibition of at least 40% at 20 µM;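 note: plate controls were DMSO wells for no effect and DEVD-CHO caspase inhibitor wells for full effect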
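System – cell-free apoptosome with Apaf-1, procaspase-3 and caspase-9 · Buffer or medium – pH 7.5 Hepes buffer with CHAPS, BSA, DTT · Also added – cytochrome c with DEVD-Rh110 · Times – 30 min compound preincubation, 50 min activation, room temperature · Technique – Rh110 fluorescence intensity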
SENP8 block-2 – SENP8 (human) protease inhibition; recombinant SENP8, Nedd8 substrate fluorescence; inhibition, % at 20 µM; actives 0.64% (n = 360,000); in the data active = inhibition mostly above about 40%, no sharp cut-off; inactive = mostly below about 27%
SENP6 inh – SENP6 protease inhibition | AID 2599 | actives 1.8% (n = 330,000) | Recombinant SENP6 catalytic domain, aminoluciferin luminescence | inhibition, % at 10 µM;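 active = inhibition above about 50% at the single tested dose, limit read from the data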;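 note: plate controls were DMSO wells with enzyme for no effect and DMSO wells lacking enzyme for full effect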
SENP8 inh conf – confirmation of human SENP8 protease inhibitors; shares compounds with SENP8 block-2; actives 15% (n = 1,400); purified SENP8, Nedd8-AMC/pro-Nedd8 cleavage fluorescence, 30 min; inhibition, % at 25 µM; in the data active = inhibition mostly above about 39%, no sharp cut-off; inactive = mostly below about 34%
* = called active by the depositor; . = no result shown. Rows were chosen to be rich in hits. Some 3% of all compounds tested hit in one or more screens of this group.

SMILES	SENP7 block	SENP8 block-1	UBC13 inh	Apaf-1 inh	SENP8 block-2	SENP6 inh	SENP8 inh conf
O=C(c1cc(-c2ccccc2Cl)on1)N1CCN(C(=O)c2ccco2)CC1	4	2	9	8	43*	-12	18
C=CCN1C=CC(=CC=C(C#N)C#N)C=C1	1	-3	-306	-8	56*	-4	10
CC(C)(C)NC(=O)NC(=O)C[n+]1ccc(Cc2ccc([N+](=O)[O-])cc2)cc1	7	10	10	8	50*	15	17
O=C(Nc1ccc(Cl)c([N+](=O)[O-])c1)c1ccco1	1	-27	2	-6	18	-2	.
COc1ccc(/C(N)=N/OC(=O)c2ccc([N+](=O)[O-])c(C)c2)cc1OC	2	-19	-8	-18	13	-6	.
C#CCn1cnc2c(cnn2-c2ccc(C)c(C)c2)c1=O	4	-2	-1	5	4	-8	.
O=C(Oc1ccccc1)N1CCN(C(=O)c2ccco2)CC1	-5	-8	0	1	16	-3	.
C#CCOCCOCCOCCNc1nc(N2CCN(C(=O)[C@H]([C@@H](C)CC)n3cc(CCCN=C(N)N)nn3)CC2)nc(N2CCN(C(=O)[C@H]([C@@H](C)CC)n3cc(CCCN=C(N)N)nn3)CC2)n1	0	-5	25	33	.	1	.
COc1cc(C(=O)OC2CC3CCC2(C)C3(C)C)ccc1OC(C)=O (centres undefined)	-4	-7	-1	8	62*	2	7
O=[N+]([O-])c1ccc2nc(CCCc3nc4ccc([N+](=O)[O-])cc4[nH]3)[nH]c2c1	-7	-2	3	-1	6	-9	.
CCOc1cc(CNc2ccc(Br)cc2)cc(Br)c1OCC(=O)NC(C)(C)C	8	0	-1	17	4	-17	.
O=[N+]([O-])c1cc(S(=O)(=O)N2CCCC2)ccc1N/N=C/c1ccncc1	8	0	-15	-11	47*	0	20
CCOC(=O)c1ccc2ncc(-c3ccccc3)nc2c1	.	.	.	.	5	.	.
Cc1ccc(-n2nnnc2SCC(=O)c2c(N)n(C3CC3)c(=O)[nH]c2=O)cc1C	12	5	-2	-1	3	-1	.
CCCCCCN1C=CC(=C/C=C(\C#N)C(=O)OCC)C=C1	3	-3	-350	-4	36*	3	32
O=C(CN(C1CCCCC1)S(=O)(=O)c1ccc(F)cc1)NCC1CCCO1 (centres undefined)	.	.	.	.	46*	.	23
O=C(Nc1cc(-c2ccccc2)[nH]n1)c1ccc(Cl)cc1	67*	47	8	3	40*	69*	2
C(=N\NC(=Nc1ccccc1)c1ccccn1)/c1ccccn1	0	4	-8	-32	40*	0	3
COC(=O)Cc1c(C)nc2nc(-c3ccc(C)cc3)[nH]n2c1=O	-6	-5	-2	-2	46*	-12	-9
CC(=O)Oc1ccc2c(c1)CCC1C2CCC2(C)C(OC(C)=O)CCC12 (centres undefined)	.	.	.	.	47*	.	6
CC[C@@]1(C(=O)OC)N[C@H](CN(C)C(=O)Nc2ccc(C)cc2)[C@@H]2C(=O)N(C)C(=O)[C@@H]21	5	-3	7	-6	8	3	.
Cc1cc(NS(=O)(=O)c2ccc(NC(=O)C(CC(C)C)N3C(=O)c4ccccc4C3=O)cc2)nc(C)n1 (centres undefined)	11	7	-13	25	42*	-1	-3
COC(=O)c1ccc2nc(-c3cccc(Cl)c3)c(Cc3ccccc3)n2c1	.	.	.	.	-378	.	.
CC(=O)Nc1ccc(S(=O)(=O)N(C)CC(=O)Nc2ccc(F)c(F)c2F)cc1	-5	7	6	-28	2	-4	.
O=C1CN(C(=O)NCC(=O)N[C@@H](Cc2ccccc2)C(=O)O)c2ccccc2N1	-3	2	-9	-4	46*	-14	20
SMILES	SENP7 block	SENP8 block-1	UBC13 inh	Apaf-1 inh	SENP8 block-2	SENP6 inh	SENP8 inh conf
C=CCc1ccc(OCC(O)CN2CCc3ccccc3C2)c(OC)c1 (centres undefined)	5	-7	5	-5	22	-13	.
CCN(CC)C(=O)CSc1n[nH]c(=S)n1N	8	3	0	3	44*	3	15
O=C(Nc1ccon1)c1ccc2c(c1)OCO2	0	-9	6	-16	19	1	.
Cc1nc(NC(=O)c2ccccc2)sc1-c1csc(Nc2cccc(F)c2)n1	10	30	-47	-13	.	47	.
CSc1nnc(C)c(/C=C/NOCc2cccc(F)c2)n1	2	3	-13	7	40*	20	57*
COc1ccc(OC)c(S(=O)(=O)NCCCn2ccnc2)c1	-3	-8	8	-4	13	0	.
C#CCOCCOCCOCCNc1nc(N2CCN(C(=O)[C@H](CCCCN)n3cc(CN)nn3)CC2)nc(N2CCN(C(=O)[C@H](CCCCN)n3cc([C@@H](N)CC(N)=O)nn3)CC2)n1	.	.	.	.	40*	.	34
C[N+]1(C)CCC(=C2c3ccccc3CC(=O)c3sccc32)CC1	14	3	-30	57*	75*	36	56*
CCC(C)(C)NC(=O)C(c1ccc(C)cc1)N(CCN1CCOCC1)C(=O)CNC(=O)c1cccs1 (centres undefined)	2	7	3	-11	2	3	.
COC(=O)c1ccc(NC(=O)C2CCCN2S(=O)(=O)c2ccc(OC)cc2)cc1 (centres undefined)	1	4	2	0	41*	-4	16
COc1ccccc1NS(=O)(=O)c1ccc(N/N=C/c2c(C)nn(-c3ccccc3)c2N2CCCC2)c([N+](=O)[O-])c1	10	2	-63	8	45*	23	16
COc1ccc(OC)c(C(=O)c2ccc(C(=O)Nc3cccc4ccccc34)cc2)c1	-10	-14	-9	5	10	3	.
Cc1cn(-c2cccnc2)c(C)c1CNC[C@H]1O[C@@H](n2cnc3c(N)ncnc32)[C@H](O)[C@@H]1O	-7	-12	-9	3	5	-14	.
O=C(C1CCC(=O)N1Cc1ccccc1Cl)N1CCN(c2cccc(Cl)c2)CC1 (centres undefined)	-7	-3	-4	13	40*	-25	5
CC(C)[C@H](NC(=O)c1ccccc1)C(=O)OCC(=O)N1CCCc2ccccc21	-5	-8	-18	4	5	-11	.
CCCCOc1cccc(-c2cc(C(=O)NNC(=S)NCC)c3ccccc3n2)c1	-15	-16	-36	4	-96	-2	.
COc1c(OC)c(O)c2c(=O)c(O)c(-c3ccccc3)oc2c1OC	7	7	-23	-2	42*	-5	5
